Reference: ChEMBL document CHEMBL3877257, “New isoxazolidinone and 3,4-dehydro-β-proline derivatives as antibacterial agents and MAO-inhibitors: A complex balance between two activities” (Eur J Med Chem, 2016)
Values after ≈ are worked out from the molar mass of the structure shown.

Assays:
Staphylococcus aureus [1] = assay: Antibacterial activity against Staphylococcus aureus ATCC 29213 after 18 to 24 hrs by broth microdilution method; type: functional
In short: (§1)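 Broth microdilution per CLSI: serial 2-fold dilutions in Mueller-Hinton broth, compounds dissolved in DMSO; equal volume of inoculum at 1x10^6 CFU/mL added to each well; 37 C for 18-24 h. MIC = lowest concentration with no visible turbidity. Clinical S. aureus strains (MRSA and MSSA) were 12 recent isolates with characterized susceptibility.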

Enterococcus faecalis = assay: Antibacterial activity against Enterococcus faecalis ATCC 29212 after 18 to 24 hrs by broth microdilution method; type: functional; in short: as §1
[2] = Cytotoxicity against human HepG2 cells assessed as cell viability at 100 ug/mL after 24 hrs by prestoblue assay; type: toxicity, cell-based; conditions: read-out: Activity
In short: (§2)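 HepG2 grown in DMEM with 10% heat-inactivated FBS on collagen; seeded at 45,000 cells/cm2, treated two days later for 24 h across 10-100 µg/mL. Viability read with resazurin-based PrestoBlue, 1 h at 37°C, absorbance 570 nm (reference 600 nm). Mean ± SEM, three experiments in triplicate, Student's t test.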

HepG2 [3] = assay: Inhibition of MAO activity in human HepG2 cells at 10 ug/mL after 24 hrs by spectrophotometric method; type: cell-based
In short: (§3)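 HepG2 on collagen, seeded at 45,000 cells/cm2, dosed two days later at 10-100 µg/mL for 24 h. Lysate MAO was measured by Amplex Red/HRP H2O2 detection, 30 min at room temperature, absorbance 570 nm. Mean ± SEM of three experiments in triplicate.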

HepG2 [4] = assay: Inhibition of MAO activity in human HepG2 cells at 100 ug/mL after 24 hrs by spectrophotometric method; type: cell-based; in short: as §3
Staphylococcus aureus [5] = assay: Antibacterial activity against Staphylococcus aureus clinical isolate after 18 to 24 hrs by broth microdilution method; type: functional; in short: as §1
[6] = Cytotoxicity against human HepG2 cells assessed as decrease in cell viability at 10 ug/mL after 24 hrs by prestoblue assay; type: toxicity, cell-based; conditions: hepg2, 24 h; in short: as §2

Structure (SMILES)	MIC (Staphylococcus aureus [1])	MIC (Enterococcus faecalis)	viability at 24 h, 100 ug/mL [2]	inhibition (HepG2 [3])	inhibition (HepG2 [4])	MIC (Staphylococcus aureus [5])	MIC50 (Staphylococcus aureus [5])	MIC90 (Staphylococcus aureus [5])	Activity [6]
CCNC(=O)C1C(=O)ON(C(=O)c2ccc(N3CCOCC3)c(F)c2)C1C1CCCCC1 (stereo not drawn)	> 128 µg/mL	> 128 µg/mL	10%	25%	45%	32 to 128 µg/mL (≈ 71.5 to 286 µM)	64 µg/mL (≈ 143 µM)	> 128 µg/mL	Non-Toxic
CCNC(=O)C1C(=O)ON(C(=O)c2ccc(N3CCOCC3)c(F)c2)C1C(C)C (stereo not drawn)	> 128 µg/mL	> 128 µg/mL	10%	25%	45%	> 128 µg/mL	> 128 µg/mL	> 128 µg/mL	Non-Toxic
CCNC(=O)C1=CCN(C(=O)c2ccc(N3CCOCC3)c(F)c2)[C@H]1C(C)C	> 128 µg/mL	> 128 µg/mL	20%	25%	45%	> 128 µg/mL	> 128 µg/mL	> 128 µg/mL	Non-Toxic
CC(=O)NC[C@H]1CN(c2ccc(N3CCOCC3)c(F)c2)C(=O)O1 [LINEZOLID]	–	–	–	–	15%	1 to 4 µg/mL (≈ 2.96 to 11.9 µM)	2 µg/mL (≈ 5.93 µM)	2 µg/mL (≈ 5.93 µM)	–
CCNC(=O)C1=CCN(C(=O)c2ccc(N3CCOCC3)c(F)c2)[C@@H]1C(C)C	> 128 µg/mL	> 128 µg/mL	10%	–	–	> 128 µg/mL	> 128 µg/mL	> 128 µg/mL	Non-Toxic
